The results in this text go back to ChEMBL document CHEMBL1137375, “Design, synthesis, and biological evaluation of new 1,8-naphthyridin-4(1H)-on-3-carboxamide and quinolin-4(1H)-on-3-carboxamide derivatives as CB2 selective agonists” (J Med Chem, 2006).

Active and inactive are the calls of the source. The rule behind the calls is not given here.

By Ki is commonly meant the dissociation constant of the complex between target and ligand, obtained from inhibition or displacement. One may read the EC50 as the midpoint of the concentration-response curve. By Emax is commonly meant the maximal effect, on the per cent scale that the assay sets.

For assay [1], the target named is Cannabinoid receptor (Mus musculus) (UniProt P47746+P47936). As to the kind of experiment: Selectivity for DBA/J2 mouse CB2 receptor over CB1 receptor. It counts as protein assay.
For assay [2], the target named is T1, Cannabinoid receptor 1 (Mus musculus, UniProt P47746). The experiment in a line: Displacement of [3H]CP-55940 from CB1 receptor in DBA/J2 mouse brain. It is filed as tissue-based. (Loss of bound radioactivity is the signal in a displacement assay; it reports binding, not function.)
The target in assay [3] is Cannabinoid receptor 2 (Mus musculus, UniProt P47936). As to the kind of experiment: Displacement of [3H]CP-55940 from CB2 receptor in DBA/J2 mouse spleen. The procedure, abridged: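 Membranes (40-60 µg protein) from mouse brain minus cerebellum (CB1) or spleen (CB2), incubated 1 h at 30 °C with 0.5 nM [3H]CP-55,940 in TME buffer (pH 7.4) with 5 mg/mL BSA. GF/C filtration, scintillation counting. IC50 by nonlinear fit, converted to Ki by Cheng-Prusoff; at least three membrane preparations.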

Assay [4] deals with Cannabinoid receptor 1 (Mus musculus) (UniProt P47746). As to the kind of experiment: (§1) Activity at CB1 receptor assessed as stimulation of [35S]GTP-gamma-S binding in DBA/J2 mouse brain. The conditions noted are these: filed as agonist. It is filed as functional.
The target in assay [5] is T1, Cannabinoid receptor 1. Described as §1. It counts as functional.
In assay [6] the target is Cannabinoid receptor 1 (Mus musculus) (UniProt P47746). As to the kind of experiment: Activity at CB1 receptor assessed as stimulation of [35S]GTP-gamma-S binding in DBA/J2 mouse brain relative to control. It counts as functional. The procedure, abridged: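 Mouse brain (minus cerebellum) P2 membranes, 5-10 µg protein, incubated 60 min at 30 °C in 50 mM Tris-HCl, 3 mM MgCl2, 0.2 mM EGTA, 100 mM NaCl, pH 7.4, 0.1% BSA, with 0.05 nM [35S]GTPγS, 30 µM GDP, compound 1-5000 nM. Filtration, scintillation counting. Nonspecific binding with 10 µM GTPγS. Stimulation as % above basal. EC50/Emax by nonlinear regression; at least four experiments in duplicate.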
(In general: GTPγS is a poorly hydrolysed GTP analogue; its binding reports G protein activation.)

The target of assay [7] is Cannabinoid receptor 2 (Homo sapiens) (UniProt P34972). As to the kind of experiment: Activity at CB2 receptor assessed as reduction in CD203c expression in activated human basophil. It is filed as functional. The procedure, abridged: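 Human basophil-rich leukocytes from donor blood buffy coats via Ficoll-Paque. Cells pretreated with compound 1 nM to 1 µM for 30 min at 37 °C, then stimulated with anti-IgE 1 µg/mL for 30 min at 37 °C. CD203c (PE) read by flow cytometry on IgE-FITC-gated basophils. Antagonist check: SR 144528 or AM251 100 nM preincubated 30 min. Six experiments in triplicate.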
Chain of Cannabinoid receptor 2 (Homo sapiens) (P34972 whole entry): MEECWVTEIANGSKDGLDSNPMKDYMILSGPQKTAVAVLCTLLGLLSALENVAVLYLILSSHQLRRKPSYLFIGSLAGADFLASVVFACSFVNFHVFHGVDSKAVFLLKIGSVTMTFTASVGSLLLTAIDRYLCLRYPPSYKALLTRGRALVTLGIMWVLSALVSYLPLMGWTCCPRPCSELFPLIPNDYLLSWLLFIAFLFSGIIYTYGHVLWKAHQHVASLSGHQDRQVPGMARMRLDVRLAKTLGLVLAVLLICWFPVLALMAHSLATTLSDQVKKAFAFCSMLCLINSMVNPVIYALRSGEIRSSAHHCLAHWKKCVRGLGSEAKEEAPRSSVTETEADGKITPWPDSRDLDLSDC

Chain of Cannabinoid receptor 2 (P47936 whole entry): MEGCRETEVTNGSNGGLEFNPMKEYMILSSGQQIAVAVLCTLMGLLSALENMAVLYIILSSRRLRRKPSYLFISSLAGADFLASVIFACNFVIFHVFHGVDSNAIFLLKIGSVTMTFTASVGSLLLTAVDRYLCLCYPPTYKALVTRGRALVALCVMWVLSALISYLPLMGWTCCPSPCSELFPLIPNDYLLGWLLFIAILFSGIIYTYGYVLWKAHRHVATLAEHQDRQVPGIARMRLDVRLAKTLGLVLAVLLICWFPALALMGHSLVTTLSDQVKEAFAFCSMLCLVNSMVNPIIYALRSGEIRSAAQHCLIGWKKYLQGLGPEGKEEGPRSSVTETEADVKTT
Chain of Cannabinoid receptor (Mus musculus) (P47746 whole entry, looked up): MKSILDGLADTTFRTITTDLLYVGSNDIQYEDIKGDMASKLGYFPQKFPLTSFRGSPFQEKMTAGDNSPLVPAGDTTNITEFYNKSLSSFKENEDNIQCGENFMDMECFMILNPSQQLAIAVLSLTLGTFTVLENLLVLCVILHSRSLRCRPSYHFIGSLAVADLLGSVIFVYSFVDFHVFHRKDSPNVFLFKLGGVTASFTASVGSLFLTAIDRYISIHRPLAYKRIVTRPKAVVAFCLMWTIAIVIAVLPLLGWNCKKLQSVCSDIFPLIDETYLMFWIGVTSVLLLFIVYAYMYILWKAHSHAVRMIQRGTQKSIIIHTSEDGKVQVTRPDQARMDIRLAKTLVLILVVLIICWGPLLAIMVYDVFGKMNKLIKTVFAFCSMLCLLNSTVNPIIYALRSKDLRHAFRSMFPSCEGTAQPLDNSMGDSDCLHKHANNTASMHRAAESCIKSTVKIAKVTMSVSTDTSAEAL
Chain of Cannabinoid receptor (Mus musculus) (P47936 whole entry, looked up): as the sequence (P47936 whole entry) above
Chain of Cannabinoid receptor 1 (Mus musculus) (P47746 whole entry): as the sequence (P47746 whole entry, looked up) above
T1 sequence (P47746 whole entry): as the sequence (P47746 whole entry, looked up) above

Take `Cc1ccc2c(=O)c(C(=O)NC3CCCCC3)cn(CCc3ccccc3)c2n1`: the Ratio Ki in assay [1] is more than 62. Further, the Ki in assay [2] is more than 1000 nM; in assay [3], 16.3 nM.
On the same counts, the results for `O=C(NC1CCCCC1)c1cn(CCN2CCOCC2)c2ncccc2c1=O` are more than 15, more than 1000 nM and 67.2 nM.
In assay [3], `O=C(NC1CCCCC1)c1cn(Cc2ccccc2F)c2nc(Cl)ccc2c1=O` yielded an inhibition constant (Ki) of 18.1 nM.
In the case of `CCCC(C)(C)c1ccc2c(c1)OC(C)(C)[C@@H]1CC=C(C)C[C@@H]21`, in assay [1], the Ratio Ki was 7. In addition, the Ki in assay [2] turned out to be 458 nM; in assay [3], 65 nM.
For `Cc1ccc2c(=O)c(C(=O)NC3CCC(C)CC3)cn(Cc3ccccc3F)c2n1` (stereo not given), the Activity result in assay [4] is “Agonist”. Besides, the EC50 in assay [5] stood at 138 nM. Further, in assay [1], the Ratio Ki came to 4. The Emax in assay [6] came out at 161%. Further, the Ki in assay [2] worked out at 37.5 nM; in assay [3], 8.4 nM.
Turning to `Cc1ccc2c(=O)c(C(=O)NC3CCCCC3)cn(CCN3CCN(c4ccccc4)CC3)c2n1`, the Ki in assay [2] and in assay [3] was more than 1000 nM throughout.
For the compound `O=C(NC1CCCCC1)c1cn(Cc2ccc(F)cc2)c2ncccc2c1=O`, the Ratio Ki in assay [1] was found to be 29. In addition, the Ki in assay [2] worked out at 384 nM; in assay [3], 13 nM.
Take `Cc1c(C(=O)c2cccc3ccccc23)c2cccc3c2n1[C@H](CN1CCOCC1)CO3`: the Emax in assay [6] was 187%.
Take `COc1ccc(Cn2cc(C(=O)NC3CCCCC3)c(=O)c3ccc(C)nc32)cc1`: the Ratio Ki in assay [1] is more than 28. The Ki in assay [2] is more than 1000 nM; in assay [3] it was 35.8 nM.
Take `Cc1ccc2c(=O)c(C(=O)NC3CCCC3)cn(CCN3CCOCC3)c2n1`: in assay [7], the result was Active. Also, the Ratio Ki in assay [1] is more than 20. Besides, the Ki in assay [2] is more than 1000 nM; in assay [3] it was 50 nM.
As for `CCCCC/C=C\C/C=C\C/C=C\C/C=C\CCCC(=O)NCCCl`, the Ratio Ki in assay [1] worked out at 0.03. Further, the inhibition constant Ki in assay [2] was 3.9 nM; in assay [3] it was 121 nM.
As for `O=C(NC1CCCCC1)c1cn(Cc2ccccc2)c2ncccc2c1=O`, the Ratio Ki in assay [1] was more than 21. The inhibition constant (Ki) in assay [2] is more than 1000 nM; in assay [3] it was 48.6 nM.
The matching figures for `Cc1ccc2c(=O)c(C(=O)NC3CCCCCC3)cn(Cc3ccccc3F)c2n1`: 11, 149 nM and 13.4 nM.
The matching figures for `O=C(NC1CCCCC1)c1cn(CCN2CCOCC2)c2cc(Cl)ccc2c1=O`: more than 303, more than 1000 nM and 3.3 nM.
On to `Cc1ccc2c(n1)N(Cc1ccccc1F)CC(C(=O)NC1CCCCC1)C2O` (stereo not given), for which the Ki in assay [2] and in assay [3] was more than 1000 nM each time.
As to `Cc1ccc2c(n1)N(Cc1ccccc1)CC(C(=O)NC1CCCCC1)C2O` (stereo not given), the Ki in assay [2] and in assay [3] was more than 1000 nM in each case.
As to `O=C(NC1CCCCC1)c1cn(Cc2ccccc2)c2ccccc2c1=O`, the result in assay [7] was Active. Besides, the Ratio Ki in assay [1] was more than 210. Further, the Ki is more than 1000 nM in assay [2] and 4.8 nM in assay [3].
In the case of `Cc1ccc2c(=O)c(C(=O)NC3CCCCCC3)cn(Cc3ccccc3)c2n1`, the Ratio Ki in assay [1] was found to be 28. Besides, the Ki in assay [2] turned out to be 143 nM; in assay [3], 5.1 nM.
On the same counts, the results for `Cc1ccc2c(=O)c(C(=O)NC3CCCCC3)cn(Cc3ccccc3)c2n1` are 13, 127 nM and 10 nM.
On the same counts, the results for `Cc1ccc2c(=O)c(C(=O)NC3CCCCCC3)cn(Cc3ccc(F)cc3)c2n1` are 4.3, 4.3 nM and 1 nM.
Consider `Cc1ccc2c(n1)N(CCN1CCOCC1)CC(C(=O)NC1CCC(C)CC1)C2O` (stereo not given), for which the Ki in assay [2] and in assay [3] was more than 1000 nM each time.
Regarding `CC1CCC(NC(=O)c2cn(CCN3CCOCC3)c3nc(Cl)ccc3c2=O)CC1` (stereo not given), the Ratio Ki in assay [1] was more than 25. Further, the Ki in assay [2] was more than 1000 nM; in assay [3], 40.5 nM.
The matching figures for `O=C(NC1CCCCC1)c1cn(Cc2ccc(F)cc2)c2nc(Cl)ccc2c1=O`: 23, 495 nM and 21.4 nM.
In the case of `Cc1ccc2c(=O)c(C(=O)NC3CCC(C)CC3)cn(Cc3ccc(F)cc3)c2n1` (stereo not given), in assay [4], the Activity entry is “Agonist”. Moreover, the EC50 in assay [5] was 27 nM. Besides, the Ratio Ki in assay [1] came out at 6. The Emax in assay [6] amounted to 172%. Also, the Ki in assay [2] amounted to 8.7 nM; in assay [3], 1.4 nM.
As for `O=C(NC1CCCCC1)c1cn(Cc2ccccc2)c2nc(Cl)ccc2c1=O`, the Ratio Ki in assay [1] stood at 19. Also, the Ki in assay [2] came out at 464 nM; in assay [3], 24.6 nM.
